TRPC6 inhibitor – mouse TRPC6 channel inhibition; Q61143; HEK293-TRPC6, membrane potential dye, ACh-evoked depolarization; active compounds read low; 310,000 compounds, 1.1% hits; B-score at 10 µM;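 active means B-score under library mean minus 3 SD, initial fluorescence not abnormally high, positive integrated signal ratio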;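 further: B-score derived from integrated fluorescence ratio over the kinetic read; more negative B-score means stronger inhibition of depolarization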
TRPC4 block – blocks the mouse TRPC4 cation channel | Q9QUQ5 | HEK293 TRPC4beta/mu-opioid, DAMGO-evoked Fluo4 calcium flux; active compounds read low | B-score at 10 µM | 300,000 compounds, 0.39% hits | AID 2247;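 active means B-score over 3 SD under the library average, no early fluorescence shift, positive overall ratio signal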
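Signal: kinetic Fluo4 fluorescence imaging of calcium influx. Material: stable TRPC4beta/mu-opioid receptor HEK293 cells. Probe or stimulus: DAMGO in two steps, submaximal then maximal.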
TRPC4 PAM – allosterically enhances the mouse TRPC4 cation channel. B-score at 10 µM. Q9QUQ5. HEK293 TRPC4beta/mu-opioid, DAMGO EC20, Fluo-4 Ca2+ flux; active compounds read high. 310,000 compounds, 0.42% hits;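 active means B-score of calcium response area above 5 SD of library B-scores, with initial fluorescence ratio within 5 SD of library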
TRPC4 agonist – activators of mouse TRPC4 channel; Q9QUQ5; HEK293 TRPC4beta/mu-opioid, Fluo4 calcium fluorescence; active compounds read high; B-score at 10 µM; 310,000 compounds, 0.49% hits; AID 2237;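 active means B-score above 5 SD of library B-scores, and initial fluorescence ratio not above library mean plus 5 SD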;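 further: positive B-score marks a calcium rise read as TRPC4 activation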
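Material: HEK293 stable line with TRPC4beta plus mu-opioid receptor; technique: Fluo4 calcium-sensitive dye fluorescence, kinetic, 1 Hz baseline; timing: Fluo4 dye loading 45 min at room temperature, 110 s recording; controls: assay buffer as low control, maximal DAMGO as high control; read-out: integrated baseline-normalised fluorescence ratio, converted to per-well B score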
TRPC6 act – activators of mouse TRPC6 channel. Q61143. HEK293-TRPC6 membrane potential dye fluorescence; active compounds read high. B-score at 10 µM. 310,000 compounds, 0.13% hits. AID 2550;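 active means B-score of the integrated fluorescence ratio above library mean plus 3 SD, and starting fluorescence ratio within library mean plus 5 SD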;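 further: higher score means more depolarization so channel activation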
A number is an active result; - = inactive; . = no result given. Rows were chosen to be rich in hits. Some 2.3% of all compounds tested hit in one or more screens of this group.

SMILES	TRPC6 inhibitor	TRPC4 block	TRPC4 PAM	TRPC4 agonist	TRPC6 act
Cc1nc2ccccc2n1Cc1ccc(Br)cc1	-	-6	-	-	-
Cc1cc(C)c(S(=O)(=O)N2CCOC2CNC(=O)C(=O)NCCN(C)C)c(C)c1 (stereo not given)	-	-	-	-	-
CCc1cc2c(SCC(=O)N(C)C3CCS(=O)(=O)C3)ncnc2s1 (stereo not given)	-	-	28	-	-
CCCC1=C(C(=O)OCC)C(c2cc(Cl)cc(OC)c2OCC(=O)OCC)NC(=O)N1 (stereo not given)	-	-	22	-	-
CC(C)C(NC(=O)c1ccc(C(C)(C)C)cc1)C(=O)NCC(c1ccccc1)N(C)C (stereo not given)	-	-7	-	-	-
O=C1CSC(c2ccc([N+](=O)[O-])cc2)N1c1ccccc1 (stereo not given)	-	-	-	-	-
OCCN(CCO)c1ncnc2c1sc1nc(N3CCOCC3)c3c(c12)CCCC3	-	-	15	-	-
CCOC(=O)c1c(CSc2ccccc2)n(C)c2cc(Br)c(OC)c(O)c12	-	-	-	-	-
Cc1ccc(C)c(NC(=O)Cn2nnc(-c3ccc(N4CCOCC4)cc3)n2)c1	-	-	-	-	-
CCN1CCCC(OC(=O)c2cc(-c3ccc(C)cc3)nc3ccccc23)C1 (stereo not given)	-	-	14	-	-
COc1ccc(-c2cc(C(=O)Nc3cc(C)on3)c3ccccc3n2)c(OC)c1	-	-	-	-	-
CN(C)CCCN(C(=O)CCOc1ccccc1)c1nc2c(F)cccc2s1	-5.1	-	-	-	-
CCOC(=O)c1c(NC(=O)c2cc(-c3ccc(O)cc3)on2)sc(C(C)=O)c1C	-	-	-	-	-
CCc1ccc(C(=O)c2cnc3ccc(OC)cc3c2N2CCN(CC)CC2)cc1	-	-	-	230	-
O=C(COC(=O)c1ncc(Cl)c(Cl)c1Cl)NC(=O)c1ccccc1	-	-	-	-	-
O=C(NC(Nc1nc2ccc([N+](=O)[O-])cc2s1)(C(F)(F)F)C(F)(F)F)c1ccccc1Cl	-6.9	-	-	-	14
COc1ccc2cc3cc(C(=O)NCCN4CCN(Cc5ccccc5)CC4)oc3nc2c1	-	-6	-	-	-
Clc1ccc(SCCCCN2CCOCC2)cc1	-	-	-	-	-
O=S(=O)(NCCN1CCCC1)c1ccc(Br)cc1	-	-	-	-	-
O=C1CC(c2ccc(F)cc2)Sc2nc(C34CC5CC(CC(C5)C3)C4)nn21 (stereo not given)	-	-	-	-	-
OC1(c2ccc(Cl)cc2)CN(c2ccccc2)C2=[N+]1CCS2 (stereo not given)	-	-	-	75	-
CCOC(=O)C1(CC2CCCCO2)CCN(Cc2c(C)cc(C)cc2-n2cccn2)CC1 (stereo not given)	-	-	-	106	-
COc1ccc(N2CCN(C(=O)Cn3nnc(-c4ccc(OC)c(OC)c4)n3)CC2)cc1	-	-	-	-	-
O=C1S/C(=C\c2ccc(N3CCOCC3)o2)C(=O)N1c1ccccc1	-	-	-	-	-
Cc1ccc(C2N(c3ccc(Cl)c(Cl)c3)C(=O)C3CCCN32)o1 (stereo not given)	-	-	15	122	-
SMILES	TRPC6 inhibitor	TRPC4 block	TRPC4 PAM	TRPC4 agonist	TRPC6 act
CNCC(O)COc1cccc(OC)c1 (stereo not given)	-	-	-	-	-
Cc1ccc(-c2nn(-c3ccccc3)cc2CNCc2ccccc2)cc1	-	-	-	-	-
Cc1ccc(-n2cccn2)c(CN2CCC(CO)(CCc3ccccc3)CC2)c1	-	-	-	56	-
COc1ccc(C(=O)OCCc2sc[n+](CC(=O)c3ccccc3)c2C)cc1	-5.26	-	-	-	-
O=C(COc1cccc(Cl)c1)NNC(=S)Nc1ccccc1	-	-	-	-	-
O=C(c1ccc2c(c1)OCO2)C1CCCN(Cc2cc(F)ccc2-n2cccn2)C1 (stereo not given)	-	-5	-	-	-
Cc1cc(OCc2cc(C(=O)NCCN3CCCCC3CO)no2)cc(C)c1Cl (stereo not given)	-	-7	-	-	-
c1ccc(-c2nc3ccccn3c2NCc2ccc3c(c2)OCO3)cc1	-	-	-	-	-
CCC(Oc1ccc(C)cc1)C(=O)Nc1ccccc1C(=O)N1CCOCC1 (stereo not given)	-	-	-	-	-
C(=N\c1nc2ccccc2[nH]1)/c1cccs1	-	-	-	54	-
CCOC(=O)c1c(C)n(-c2ccccc2)c2ccc(O)cc12	-	-	-	-	-
COc1ccc(C2CC2/C(=N/O)c2ccccc2)cc1 (stereo not given)	-	-8	-	-	-
CCOc1ccc2ncc(C(=O)c3ccc(OC)cc3)c(N3CCN(CC)CC3)c2c1	-	-	-	120	-
CCOC(=O)C1CCN(c2cc3c(cc2NC(=O)c2cc(OC)ccc2Br)n(C)c(=O)n3C)CC1	-	-	12	-	-
O=C(COc1ccc(Cl)cc1)NCCNc1ccc([N+](=O)[O-])cc1	-	-	-	-	-
O=C(NC12CC3CC(CC(C3)C1)C2)C1CCCN1C(=O)Nc1ccccc1 (stereo not given)	-	-	-	-	-
CCOC(=O)CCSc1nnc(-c2cccnc2)n1-c1ccccc1OC	-	-8	-	-	-
Cc1cccc(NC(=S)NCc2ccccc2Cl)c1C	-	-	-	-	-
COc1ccc(/C=N/Nc2nc(N3CCCC3)nc(N3CCCC3)n2)cc1	-	-	-	-	-
COc1ccc(Cc2nnc3sc(SCC(=O)Nc4ccccc4)nn3c2=O)cc1OC	-	-	-	-	-
O=C(NNS(=O)(=O)c1ccc([N+](=O)[O-])cc1)c1cnn(-c2ccccc2)c1-n1cccc1	-	-	-	-	-
Cc1cccc(-c2csc(N)c2C(=O)OC(C)C)c1	-	-6	-	-	-
CCN1CCN(Cc2nc3c(c(=O)[nH]c(=O)n3C)n2Cc2ccccc2Cl)CC1	-	-	28	-	-
CCC(=O)Nc1nc2ccccc2n1CCN(CC)CC	-	-	11	-	-
O=c1ccc(Cl)cn1Cc1ccccc1F	-	-	-	-	-
SMILES	TRPC6 inhibitor	TRPC4 block	TRPC4 PAM	TRPC4 agonist	TRPC6 act
COc1cc(C=O)ccc1OC(=O)c1ccncc1	-	-	-	-	-
COc1ccc(C(C(=O)NC2CCCC2)N(C(=O)c2csnn2)C2CC2)cc1 (stereo not given)	-	-	-	-	-
Cc1oc(-c2ccccc2F)nc1CS(=O)(=O)CC(=O)NCCCN1CC(C)CC(C)C1 (stereo not given)	-	-	-	57	-
c1ccc(CNCCC(Cc2ccccc2)c2ccco2)cc1 (stereo not given)	-	-	-	-	-
Cc1ccc(CNC(=O)Cn2ccc3cc(S(=O)(=O)N4CCCC4)ccc32)o1	-	-	-	-	-
Cc1ccc(-c2cc(C(=O)NCCCN3CCCC3)c3ccccc3n2)cc1C	-	-	15	-	-
COc1ccc(C(=O)NC2CC3CCCC(C2)N3Cc2ccccc2)cc1OC (stereo not given)	-	-	-	-	-
